Laboratory results as given in ChEMBL document CHEMBL4513216, “Probing the Open Global Health Chemical Diversity Library for Multistage-Active Starting Points for Next-Generation Antimalarials” (ACS Infect Dis, 2020).

Assay: Toxicity liver stage against HepG2, at 10uM
Format: cell-based
Set-up: test concentration 10 uM, cell line HepG2-A16-CD81EGFP
Details: human, HepG2-A16-CD81EGFP cells; read-out: INHIBITION
In short: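 Uninfected HepG2-A16-CD81EGFP cells, 3 × 10^3 per well, 1536-well, plated on prespotted compound at 10 μM final, parasite-free screening media added to match infected plates; puromycin 10 μM positive, DMSO 0.5% negative; run in parallel with 48 h PbLuc assay at 37 °C, 5% CO2; viability by CellTiter-Glo luminescence, normalized to controls.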

| Structure (SMILES) | cytotoxicity at 10 µM |
| --- | --- |
| CCOc1cc2c(cc1CN1CCC3(CC1)CNC(=O)C3)CCC2 | -2.04% |
| CCc1nc(N2CCCC(CO)(CCOC)C2)ncc1C (stereo not drawn) | 4.93% |
| O=C(O)c1cc(S(=O)(=O)Nc2ccc(Cl)cc2)cc2c1OCCO2 | 2.33% |
| O=C1N(Cc2cccc(F)c2F)CCCC1(O)CN1CCCOCC1 (stereo not drawn) | 18.3% |
| COCC(=O)N1CCCN(Cc2c(C)nc3ccc(Cl)cn23)CC1 | 5.39% |
| CCOCCCNc1ncc(-c2cccc(F)c2)c(-c2nccn2C)n1 | 12.5% |
| O=C1CCCN1CCN1CCCCC1Cn1cncn1 (stereo not drawn) | -0.225% |
| COc1cc2cc(C)c(SCCN3CCCC3)nc2cc1OC | -7.48% |
| Cc1nc(CN2CCCC(c3cc(C(N)=O)[nH]n3)C2)oc1C (stereo not drawn) | -31.2% |
| Cc1nc(CNC(=O)NCC(O)c2ccc(F)c(F)c2)cs1 (stereo not drawn) | -3.88% |
| COCc1cc(CNC(=O)c2c(C)c(C)cc(C)c2C)n[nH]1 | -6.65% |
| CC(Sc1nc(N)cc(N)n1)c1nc(C(C)(C)C)no1 (stereo not drawn) | -5.27% |
| Cc1ccc(N2CCN(C(=O)CCc3ccc(O)cc3)CC2=O)cc1 | -2.36% |
| CC(C)Cc1cc(CNC(=O)c2ccccc2C2CCNC2)no1 (stereo not drawn) | -45.5% |
| COCCN1CCCC2(CCN(c3cccc(C(F)(F)F)n3)C2)C1=O (stereo not drawn) | 3.84% |
| CC1CCC2(CC1)Nc1ccccc1CO2 (stereo not drawn) | 4.81% |
| Cc1ccc(C(=O)N2CCCC(n3cccn3)C2)cc1S(C)(=O)=O (stereo not drawn) | -4.63% |
| O=C(CN1CCCC1c1noc(C2CC2)n1)NCCc1ccsc1 (stereo not drawn) | 2.82% |
| CN1CCOC(CN(C(=O)CN2CCCC2=O)c2nccs2)C1 (stereo not drawn) | -7.06% |
| COCCNC(=O)[C@@H]1CN(Cc2sccc2C)C[C@H]2OCC[C@H]21 | 2.98% |
| CC(C)(O)CCc1ccc(C(=O)NCC2CCCOC2)cc1 (stereo not drawn) | 0.445% |
| CO[C@@H]1c2ccccc2C2(CCN(C(=O)CNC(=O)C(C)C)CC2)[C@H]1O | -3.26% |
| O=C(Nc1cc(-c2ccncc2)no1)C1CCCCC1 | -5.37% |

| Structure (SMILES) | cytotoxicity at 10 µM |
| --- | --- |
| O=C(Cc1noc2ccccc12)N1CCCC1c1noc(C2CC2)n1 (stereo not drawn) | 61.5% |
| Cc1cc(NC2CCc3nc(C)nn3C2)n2ncnc2n1 (stereo not drawn) | -6.29% |
| Cc1nc(C(C)C)sc1C(=O)NCCNc1ncccn1 | -2.02% |
| CCc1ncc(C(=O)N(C)C(C)c2ccc3c(c2)OCCO3)cn1 (stereo not drawn) | -2.96% |
| OCCN(Cc1ccncc1)CC1(c2ccc(Cl)cc2)CCCC1 | 13.8% |
| CN(Cc1nnc2n1CCC2)S(=O)(=O)c1ccc(Br)cc1Cl | -6.08% |
| Cc1cnn(CC2CCCCN2CCCS(N)(=O)=O)c1 (stereo not drawn) | 4.02% |
| CC(C)CN1CC2(CCN(C(=O)c3nc4ncccn4n3)CC2)CC1=O | 0.345% |
| CC(C)S(=O)(=O)N1CCCC(c2cccc(C(=O)O)c2)C1 (stereo not drawn) | -2.18% |
| Cc1nnc2n1CCN(C(=O)c1ccc(Cn3cccc3)cc1)C2 | -2.4% |
| c1csc(CN2C[C@@H]3COC[C@]3(COCc3ccncc3)C2)c1 | 18% |
| O=c1c(Cc2ccccc2)c(O)ccn1Cc1ccco1 | 5.01% |
| C[S+]([O-])c1cccc(NC(=O)N[C@H](CCO)c2ccccc2)c1 (stereo partly drawn) | -3.13% |
| O=C(CCc1ccccc1)N1CCn2cc(Cn3cncn3)nc2C1 | -0.881% |
| CCCS(=O)(=O)NCC1CCOc2ccccc2C1 (stereo not drawn) | -6.92% |
| Cc1noc(NCc2cn(C)nc2-c2ccncc2)n1 | -3.48% |
| CSCc1cc(F)ccc1CNC(=O)N1CCCC(CO)C1 (stereo not drawn) | 10.3% |
| CS(=O)(=O)NC1CCN(C(=O)NCC2CCCO2)CC1 (stereo not drawn) | -1.9% |
| Cc1cc(CN(C)C(=O)NC2CCS(=O)(=O)C2)no1 (stereo not drawn) | -1.61% |
| CS(=O)(=O)N1CCCCCC1c1cc(-c2ccc(F)cc2)no1 (stereo not drawn) | 2.97% |
| Cc1ccc(CNC(=O)c2nn(C)c3c2CS(=O)(=O)CC3)o1 | 6.14% |
| COC(=O)CN1Cc2cc3c(cc2NCCC1=O)OCO3 | -8.1% |
| Cc1ccc(N2CCCN(CC3CC3)C(C(C)C)C2)nn1 (stereo not drawn) | 13.3% |

| Structure (SMILES) | cytotoxicity at 10 µM |
| --- | --- |
| CNC(=O)COc1ccccc1CNCc1c(C)noc1C | 2.32% |
| CN(C)S(=O)(=O)NC(=O)CC(c1ccccc1)C(F)(F)F (stereo not drawn) | -39.5% |
| OC(CN1CC(n2cccn2)C1)c1ccc2c(c1)OCCO2 (stereo not drawn) | -19% |
| O=C1Nc2ccccc2NC12CCN(Cc1nnc(C3CC3)o1)CC2 | -7.03% |
| CCc1ccc2nc(C)cc(C(=O)NC[C@@H]3CCNC[C@H]3O)c2c1 | -3% |
| CCc1c(C)noc1-c1cnc(NC2CC2)nc1-c1cnc(C)cn1 | -29% |
| O=S(=O)(NCCn1cc(C2CCCNC2)nn1)c1ccc(Cl)cc1 (stereo not drawn) | -17.1% |
| O=C(c1ccc2c(c1)OCO2)N1CCCSCC1CN1CCCC1 (stereo not drawn) | 6.95% |
| O=S(=O)(Nc1cn[nH]c1)c1ccc(Br)c(F)c1 | 0.462% |
| CC(C)(C)n1cc(C#N)cc1NC(=O)CCNC(=O)c1ccco1 | 1.95% |
| Cc1nc2c(cc1C(=O)Nc1ccccc1Cl)c(=O)n(C)c(=O)n2C | -5.06% |
| Cn1cc(C(=O)NCCCN2CCCCCC2=O)c(-c2cccnc2)n1 | -8.3% |
| Cc1ccccc1C1CCN(CCn2cc(-c3nccn3C)nn2)C1 (stereo not drawn) | 4.96% |
| OC1CN(Cc2cccc(N3CCOCC3)c2)Cc2ccccc21 (stereo not drawn) | -3.15% |
| CCC(CC)c1nnc(NC(=O)N2CCCC(NC(C)=O)C2)s1 (stereo not drawn) | 5.9% |
| CCOCCN1CCN(Cc2nc(C3CC3)no2)CC1CC (stereo not drawn) | -5.75% |
| O=C(CCc1ccncc1)Nc1ccc(OCC2CCOCC2)cc1 | -2.98% |
| Cc1ccc(CN2Cc3c(C(=O)N4CCOCC4)nn(C)c3C2)s1 | 6.15% |
| COc1c(C)cnc(CN(C)C(=O)c2ccccc2F)c1C | -9.11% |
| Cc1nn(-c2ncccn2)c2c1C(c1cnn(C)c1)SCC(=O)N2 (stereo not drawn) | -45% |
| O=C(NCc1cccnc1)[C@@H]1CC[C@@H]2[C@@H](CCN2c2ncccn2)O1 | -68% |
| COc1ccccc1Oc1ncccc1CNC(=O)C(C)CN (stereo not drawn) | 0.884% |
| Cc1cc(C(=O)Nc2ccc3c(c2)N(C)CCN(C)C3)on1 | 7.34% |

| Structure (SMILES) | cytotoxicity at 10 µM |
| --- | --- |
| Cc1nc(CN2CCC3(CCN(Cc4nccn4C)CC3)C2=O)cs1 | -1.43% |
| CC(C)CNC(=O)c1nn(C)c(NC(=O)Cc2ccccc2)c1F | -3.22% |
| Cc1nc(O)cc(CNC(=O)CC[C@@H]2CCCN3CCCC[C@H]23)n1 | 1.87% |
| O=C(NCCC1CCN(CC(F)(F)F)CC1)C1CCCO1 (stereo not drawn) | 5.48% |
| Brc1cnc(NCc2ccccc2N2CCOCC2)nc1 | 1.3% |
| Cc1cc(CNC2(c3ccccc3F)CC2)no1 | 5.71% |
| CCS(=O)(=O)NC1CCCN(c2ccc(F)cc2C)C1=O (stereo not drawn) | 3.93% |
| Cc1nc(CCN(C)C(=O)C2COc3ccccc3C2)no1 (stereo not drawn) | -19.7% |
| CNC(=O)NC(=O)CCSc1ccccc1Cl | -5.13% |
| COc1cccc2c1OCC(Cc1cnc(N)c(C)c1)C2 (stereo not drawn) | 3.36% |
| CCN(CC)C(=O)[C@@H]1C[C@H](N)CN1C(=O)c1cc2c([nH]c1=O)CCC2 | -1.94% |
| CN(C)C(=O)c1cnn2c1OCCC2 | -6.59% |
| CCc1ccccc1C(=O)N1CCN(S(C)(=O)=O)[C@@H](C)C1 | -8.72% |
| O=C(NC(c1ccc(Cl)cc1)c1cccnc1)C1CC1 (stereo not drawn) | -3.94% |
| COc1nn(C)c2c1CCCN(C(=O)c1ccc3ccccc3n1)C2 | 13.7% |
| N#CCCN(Cc1ccco1)C(=O)C1CCCc2ccccc21 (stereo not drawn) | -4.27% |
| CCCOC(=O)NCCC1CN(c2cnn(C)c(=O)c2)CCO1 (stereo not drawn) | 5.31% |
| CCC(C)(NCC(=O)Nc1ccccc1)c1nc(C)cs1 (stereo not drawn) | -8.66% |
| O=C(NCCc1ccncc1)c1ccc(S(=O)(=O)NC2CCC2)cc1 | -7.54% |
| CCC1=N[C@@]2(CC[C@@H]3CN(Cc4ccccc4C)C[C@@H]32)C(=O)N1 | 8.4% |
| CCn1cc(CN(C)S(=O)(=O)c2cnn(C)c2)cn1 | 8.16% |
| CN(CC(C)(C)O)C(=O)Nc1ccc(F)c(-n2cccc2)c1 | -9.3% |
| CN(c1ccccc1)c1ccc(CC2CCCN(CCO)C2)nn1 (stereo not drawn) | -9.3% |

| Structure (SMILES) | cytotoxicity at 10 µM |
| --- | --- |
| COCC(=O)N1CCCCC1c1nc(C)c2c(n1)N(C1CC1)C(=O)CC2 (stereo not drawn) | -1% |
| CCc1nc2c(c(N3CCOCC3)n1)CCN(C(=O)c1ccon1)CC2 | 10.6% |
| Cc1nc2ncc3c(=O)n(C)ccc3n2n1 | -15.4% |
| CC(C)c1nc(CNC(=O)c2ccc(C(C)N3CCCCC3)o2)cs1 (stereo not drawn) | -9.93% |
| O=C(c1ccncc1)N1CCOC2(COCCN(c3cncnc3)C2)C1 (stereo not drawn) | 8.58% |
| O=C(CCC1CCN(C(=O)c2csnn2)CC1)NCc1cccc(Cl)c1 | -4.55% |
| Cc1nc(-c2ccco2)ccc1C(=O)NCCN1CCN(C)CC1 | 3.88% |
| COCCC1(C(=O)O)CCCN(Cc2cc3c(cc2Cl)OCO3)C1 (stereo not drawn) | -5.41% |
| Cc1cnc2n(c1=O)CC(C(=O)Nc1ccon1)CS2 (stereo not drawn) | 0.595% |
| Cc1ccnc(C2CCN(S(=O)(=O)c3cn(C)cn3)CC2)n1 | 3.24% |
| Cc1nn(C)c(C)c1S(=O)(=O)NCCn1ccc(-c2cccs2)n1 | -3.53% |
| CCOCC(=O)NS(=O)(=O)c1ccc(F)cc1C(F)(F)F | 3.25% |
| CC(=O)Nc1ncc(S(=O)(=O)Nc2ccc(F)cc2F)s1 | 11.1% |
| Cc1cccc(CN2C(=O)OCC2CO)c1F (stereo not drawn) | -2.13% |
| Cc1nc(COc2cccc(C#N)c2)no1 | -0.513% |
| CCc1cc(-c2ccnc3c2ccn3C)nc(N2CCOCC2)n1 | -7.09% |
| NC(=O)NCC(=O)N1C[C@@H]2CC[C@H]1CN(C1Cc3ccccc3C1)C2 | 15.3% |
| COc1ccc2c(c1)C1(CCN(Cc3ccccn3)CC1)N(C)CC2 | -150% |
| CCc1noc(C)c1C(=O)N1CCCC1c1c(C)nn(C)c1C (stereo not drawn) | -6.97% |
| CC(=O)NCCN1CCC(c2cccs2)CC1 | -22.6% |
| CS(=O)(=O)N1CCC2(CCCN(c3ncc(F)cn3)C2)C1 (stereo not drawn) | 5.19% |
